Data published in ChEMBL document CHEMBL1255409, “In vitro activity of ceftaroline against 623 diverse strains of anaerobic bacteria” (2010).
Converted amounts (≈) assume the structure as drawn.

Legend:
Type in all cases: functional
[1] = tested on: Anaerococcus octavius; assay: Antimicrobial activity against Anaerococcus octavius under anaerobic conditions after 44 hrs by CLSI-M11-47 protocol based agar dilution method
Summary of the method: (§1)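 Reference agar dilution per CLSI M11-A7 with plates made on test day. Clinical isolates were stored at −70°C in 20% skim milk, subcultured twice, and 48-h cell paste was suspended in brucella broth to 0.5 McFarland. About 10^5 CFU/spot was applied with a Steers replicator. Plates were incubated 44 h at 37°C anaerobically. MIC was the lowest concentration giving complete inhibition or marked growth reduction versus the drug-free control.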

[2] = tested on: Fusobacterium mortiferum; assay: Antimicrobial activity against Fusobacterium mortiferum under anaerobic conditions after 44 hrs by CLSI-M11-47 protocol based agar dilution method; summary of the method: as §1
[3] = tested on: Prevotella oris; assay: Antimicrobial activity against Prevotella oris under anaerobic conditions after 44 hrs by CLSI-M11-47 protocol based agar dilution method; settings: Segatella oris
Summary of the method: (§2)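 Clinical isolates were stored at −70°C in 20% skim milk and identified phenotypically or by partial 16S rRNA sequencing. Each strain was subcultured twice from frozen stock. Cell paste from 48-h cultures was suspended in brucella broth to a 0.5 McFarland standard. About 10^5 CFU per spot were applied by Steers replicator to agar dilution plates prepared on the day of testing. Plates were incubated 44 h at 37°C in an anaerobic chamber. MIC was taken as the lowest concentration giving complete inhibition or marked reduction of growth versus the drug-free control.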

[4] = tested on: Bacteroides fragilis; assay: Antimicrobial activity against Bacteroides fragilis spp. under anaerobic conditions after 44 hrs by CLSI-M11-47 protocol based agar dilution method; summary of the method: as §1
[5] = tested on: Parabacteroides merdae; assay: Antimicrobial activity against Bacteroides merdae under anaerobic conditions after 44 hrs by CLSI-M11-47 protocol based agar dilution method; summary of the method: as §1
[6] = tested on: Eggerthella lenta; assay: Antimicrobial activity against Eggerthella lenta under anaerobic conditions after 44 hrs by CLSI-M11-47 protocol based agar dilution method; summary of the method: as §1
[7] = tested on: Cutibacterium acnes; assay: Antimicrobial activity against Propionibacterium acnes under anaerobic conditions after 44 hrs by CLSI-M11-47 protocol based agar dilution method; summary of the method: as §2
[8] = tested on: Peptostreptococcus stomatis; assay: Antimicrobial activity against Peptostreptococcus stomatis under anaerobic conditions after 44 hrs by CLSI-M11-47 protocol based agar dilution method; summary of the method: as §2
[9] = tested on: Propionibacterium avidum; assay: Antimicrobial activity against Propionibacterium avidum under anaerobic conditions after 44 hrs by CLSI-M11-47 protocol based agar dilution method; settings: Cutibacterium avidum; summary of the method: as §2
[10] = tested on: Clostridium subterminale; assay: Antimicrobial activity against Clostridium subterminale under anaerobic conditions after 44 hrs by CLSI-M11-47 protocol based agar dilution method; summary of the method: as §1
[11] = tested on: Peptostreptococcus anaerobius; assay: Antimicrobial activity against Peptostreptococcus anaerobius under anaerobic conditions after 44 hrs by CLSI-M11-47 protocol based agar dilution method; summary of the method: as §2
[12] = tested on: Lacrimispora sphenoides; assay: Antimicrobial activity against Clostridium sphenoides under anaerobic conditions after 44 hrs by CLSI-M11-47 protocol based agar dilution method; summary of the method: as §1
[13] = tested on: Eubacterium limosum; assay: Antimicrobial activity against Eubacterium limosum under anaerobic conditions after 44 hrs by CLSI-M11-47 protocol based agar dilution method; summary of the method: as §1
[14] = tested on: Phocaeicola vulgatus; assay: Antimicrobial activity against Bacteroides vulgatus under anaerobic conditions after 44 hrs by CLSI-M11-47 protocol based agar dilution method; summary of the method: as §1
[15] = tested on: Clostridium butyricum; assay: Antimicrobial activity against Clostridium butyricum under anaerobic conditions after 44 hrs by CLSI-M11-47 protocol based agar dilution method
[16] = tested on: Veillonella; assay: Antimicrobial activity against Veillonella spp. under anaerobic conditions after 44 hrs by CLSI-M11-47 protocol based agar dilution method; summary of the method: as §2
[17] = tested on: Lacticaseibacillus casei; assay: Antimicrobial activity against Lactobacillus casei under anaerobic conditions after 44 hrs by CLSI-M11-47 protocol based agar dilution method; summary of the method: as §2
[18] = tested on: Fusobacterium varium; assay: Antimicrobial activity against Fusobacterium varium under anaerobic conditions after 44 hrs by CLSI-M11-47 protocol based agar dilution method; summary of the method: as §2
[19] = tested on: Enterocloster clostridioformis; assay: Antimicrobial activity against Clostridium clostridioforme under anaerobic conditions after 44 hrs by CLSI-M11-47 protocol based agar dilution method; summary of the method: as §1
[20] = tested on: Clostridium glycolicum; assay: Antimicrobial activity against Clostridium glycolicum under anaerobic conditions after 44 hrs by CLSI-M11-47 protocol based agar dilution method; settings: Terrisporobacter glycolicus; summary of the method: as §1
[21] = tested on: Clostridium celerecrescens; assay: Antimicrobial activity against Clostridium celerecrescens under anaerobic conditions after 44 hrs by CLSI-M11-47 protocol based agar dilution method; settings: Lacrimispora celerecrescens; summary of the method: as §1
[22] = tested on: Bacteroides ovatus; assay: Antimicrobial activity against Bacteroides ovatus under anaerobic conditions after 44 hrs by CLSI-M11-47 protocol based agar dilution method; summary of the method: as §1
[23] = tested on: Clostridioides difficile; assay: Antimicrobial activity against Clostridium difficile under anaerobic conditions after 44 hrs by CLSI-M11-47 protocol based agar dilution method; summary of the method: as §1
[24] = tested on: Prevotella buccae; assay: Antimicrobial activity against Prevotella buccae under anaerobic conditions after 44 hrs by CLSI-M11-47 protocol based agar dilution method; settings: Segatella buccae; summary of the method: as §2
[25] = tested on: Eubacterium contortum; assay: Antimicrobial activity against Eubacterium contortum under anaerobic conditions after 44 hrs by CLSI-M11-47 protocol based agar dilution method; settings: Faecalicatena contorta; summary of the method: as §1
[26] = tested on: Peptoniphilus harei; assay: Antimicrobial activity against Peptoniphilus harei under anaerobic conditions after 44 hrs by CLSI-M11-47 protocol based agar dilution method; summary of the method: as §2
[27] = tested on: Paeniclostridium sordellii; assay: Antimicrobial activity against Clostridium sordellii under anaerobic conditions after 44 hrs by CLSI-M11-47 protocol based agar dilution method; settings: Paraclostridium sordellii; summary of the method: as §1
[28] = tested on: Clostridium hathewayi; assay: Antimicrobial activity against Clostridium hathewayi under anaerobic conditions after 44 hrs by CLSI-M11-47 protocol based agar dilution method; settings: Hungatella hathewayi; summary of the method: as §1
[29] = tested on: Actinomyces israelii; assay: Antimicrobial activity against Actinomyces israelii under anaerobic conditions after 44 hrs by CLSI-M11-47 protocol based agar dilution method; summary of the method: as §1
[30] = tested on: Prevotella disiens; assay: Antimicrobial activity against Prevotella disiens under anaerobic conditions after 44 hrs by CLSI-M11-47 protocol based agar dilution method; summary of the method: as §2
[31] = tested on: Bacteroides caccae; assay: Antimicrobial activity against Bacteroides caccae under anaerobic conditions after 44 hrs by CLSI-M11-47 protocol based agar dilution method; summary of the method: as §1
[32] = tested on: Peptoniphilus asaccharolyticus; assay: Antimicrobial activity against Peptoniphilus asaccharolyticus under anaerobic conditions after 44 hrs by CLSI-M11-47 protocol based agar dilution method; summary of the method: as §2

## CCO/N=C(\C(=O)N[C@@H]1C(=O)N2C(C(=O)[O-])=C(Sc3nc(-c4cc[n+](C)cc4)cs3)CS[C@H]12)c1nsc(NP(=O)(O)O)n1 [CEFTAROLINE FOSAMIL]
[1]
  MIC50: 0.06 µg/mL (≈ 0.0876 µM)
  MIC90: 1 µg/mL (≈ 1.46 µM)
[2]
  MIC50: 8 µg/mL (≈ 11.7 µM)
  MIC90: 32 µg/mL (≈ 46.7 µM)
[3]
  MIC50: 2 µg/mL (≈ 2.92 µM)
  MIC90: 32 µg/mL (≈ 46.7 µM)
[4]
  MIC50: 64 µg/mL (≈ 93.5 µM)
  MIC90: > 64 µg/mL
[5]
  MIC50: 64 µg/mL (≈ 93.5 µM)
  MIC90: > 64 µg/mL
[6]
  MIC50: 8 µg/mL (≈ 11.7 µM)
  MIC90: 16 µg/mL (≈ 23.4 µM)
[7]
  MIC50: ≤ 0.008 µg/mL
  MIC90: 0.06 µg/mL (≈ 0.0876 µM)
[8]
  MIC50: 0.5 µg/mL (≈ 0.73 µM)
  MIC90: 4 µg/mL (≈ 5.84 µM)
[9]
  MIC50: 0.25 µg/mL (≈ 0.365 µM)
  MIC90: 0.25 µg/mL (≈ 0.365 µM)
[10]
  MIC50: 0.5 µg/mL (≈ 0.73 µM)
  MIC90: 16 µg/mL (≈ 23.4 µM)
[11]
  MIC50: 0.5 µg/mL (≈ 0.73 µM)
  MIC90: 4 µg/mL (≈ 5.84 µM)
[12]
  MIC50: 0.5 µg/mL (≈ 0.73 µM)
  MIC90: 16 µg/mL (≈ 23.4 µM)
[13]
  MIC50: 0.125 µg/mL (≈ 0.183 µM)
  MIC90: 0.25 µg/mL (≈ 0.365 µM)
[14]
  MIC50: 64 µg/mL (≈ 93.5 µM)
  MIC90: > 64 µg/mL
[15]
  MIC50: 0.5 µg/mL (≈ 0.73 µM)
  MIC90: 16 µg/mL (≈ 23.4 µM)
[16]
  MIC50: 0.125 µg/mL (≈ 0.183 µM)
  MIC90: 0.5 µg/mL (≈ 0.73 µM)
[17]
  MIC50: 0.5 µg/mL (≈ 0.73 µM)
  MIC90: 1 µg/mL (≈ 1.46 µM)
[18]
  MIC50: 0.25 µg/mL (≈ 0.365 µM)
  MIC90: 0.5 µg/mL (≈ 0.73 µM)
[19]
  MIC50: 1 µg/mL (≈ 1.46 µM)
  MIC90: 2 µg/mL (≈ 2.92 µM)
[20]
  MIC50: 0.5 µg/mL (≈ 0.73 µM)
  MIC90: 16 µg/mL (≈ 23.4 µM)
[21]
  MIC50: 0.5 µg/mL (≈ 0.73 µM)
  MIC90: 16 µg/mL (≈ 23.4 µM)
[22]
  MIC50: 64 µg/mL (≈ 93.5 µM)
  MIC90: > 64 µg/mL
[23]
  MIC50: 0.5 µg/mL (≈ 0.73 µM)
  MIC90: 16 µg/mL (≈ 23.4 µM)
[24]
  MIC50: 0.5 µg/mL (≈ 0.73 µM)
  MIC90: 64 µg/mL (≈ 93.5 µM)
[25]
  MIC50: 0.125 µg/mL (≈ 0.183 µM)
  MIC90: 0.25 µg/mL (≈ 0.365 µM)
[26]
  MIC50: 0.06 µg/mL (≈ 0.0876 µM)
  MIC90: 1 µg/mL (≈ 1.46 µM)
[27]
  MIC50: 0.5 µg/mL (≈ 0.73 µM)
  MIC90: 16 µg/mL (≈ 23.4 µM)
[28]
  MIC50: 1 µg/mL (≈ 1.46 µM)
  MIC90: 2 µg/mL (≈ 2.92 µM)
[29]
  MIC50: 0.015 µg/mL (≈ 0.0219 µM)
  MIC90: 0.25 µg/mL (≈ 0.365 µM)
[30]
  MIC50: 2 µg/mL (≈ 2.92 µM)
  MIC90: 32 µg/mL (≈ 46.7 µM)
[31]
  MIC50: 64 µg/mL (≈ 93.5 µM)
  MIC90: > 64 µg/mL
[32]
  MIC50: 0.06 µg/mL (≈ 0.0876 µM)
  MIC90: 0.25 µg/mL (≈ 0.365 µM)
